Ecoli rRNA inh: reduced GFP signal of wild-type E. coli, primary screen, bacterial rRNA inhibitor project, GFP/RFP fluorescence, OD600, single point | AID 720706, 2013 | E. coli WT GFP vs humanized-ribosome RFP mutants, 24 h; stronger effect = lower value; DMSO median 0, no signal -100 | GFP signal change (wild-type ribosome), % (concentration not given with the values) | 350,000 tested, 1.6% active;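 active = significant combined selectivity score with lowered wild-type GFP, culture density cut under 30%, mutant RFP and density less affected; inactive = any of these conditions unmet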
ERAP1 HTS inh: human ERAP1 aminopeptidase inhibitors, primary screen, biochemical, single point, plate reader; Endoplasmic reticulum aminopeptidase 1 (Homo sapiens), Q9NZ08; recombinant ERAP1, Leu-AMC fluorescence, 60 min; inhibition, % at 10.7 µM; 340,000 tested, 0.15% active; AID 652197, 2013;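 active = mean replicate inhibition of at least 30%, or all replicates individually reaching that 30% level; inactive = mean below 30% and not every replicate reaching it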;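 note: 0% = neutral control wells and 100% = L-leucinethiol positive control wells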
Target sequence (Q9NZ08 whole entry, looked up): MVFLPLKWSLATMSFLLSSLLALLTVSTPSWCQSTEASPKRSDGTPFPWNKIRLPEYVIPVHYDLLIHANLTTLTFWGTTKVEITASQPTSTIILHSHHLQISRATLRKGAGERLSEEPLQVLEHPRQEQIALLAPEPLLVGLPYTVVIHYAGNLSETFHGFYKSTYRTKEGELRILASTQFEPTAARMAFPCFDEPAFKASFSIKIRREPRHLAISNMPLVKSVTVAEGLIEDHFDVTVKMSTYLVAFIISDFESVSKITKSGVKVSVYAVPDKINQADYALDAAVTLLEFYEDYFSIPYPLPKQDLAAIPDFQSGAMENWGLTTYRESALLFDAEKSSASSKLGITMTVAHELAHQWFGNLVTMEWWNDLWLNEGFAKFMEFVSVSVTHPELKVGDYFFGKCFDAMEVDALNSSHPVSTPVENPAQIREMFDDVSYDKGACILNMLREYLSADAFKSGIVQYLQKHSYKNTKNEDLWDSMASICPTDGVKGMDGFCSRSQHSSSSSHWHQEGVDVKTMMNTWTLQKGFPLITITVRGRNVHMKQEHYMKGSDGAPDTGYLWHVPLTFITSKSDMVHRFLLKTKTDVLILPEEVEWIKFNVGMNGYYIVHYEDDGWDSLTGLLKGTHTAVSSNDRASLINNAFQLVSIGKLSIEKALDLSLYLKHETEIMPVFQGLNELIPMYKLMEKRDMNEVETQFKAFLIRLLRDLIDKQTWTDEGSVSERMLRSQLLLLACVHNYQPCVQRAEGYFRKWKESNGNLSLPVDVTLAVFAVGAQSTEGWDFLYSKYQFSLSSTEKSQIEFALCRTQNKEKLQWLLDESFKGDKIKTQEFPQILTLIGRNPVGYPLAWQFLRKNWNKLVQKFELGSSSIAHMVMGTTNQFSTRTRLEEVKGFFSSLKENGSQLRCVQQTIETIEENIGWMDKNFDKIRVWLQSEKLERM
PGC1a acetyl inh: inhibitors of PGC1a acetylation signal, primary screen, cell-based, U2OS, AlphaScreen, inhibitor mode. AlphaScreen anti-acetyl-lysine; with virally co-expressed GCN5 acetyltransferase. inhibition, % at 15.6 µM. 350,000 tested, 0.17% active;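 active = every replicate shows inhibition of at least 40%; inconclusive = mean inhibition at least 40% but some replicate below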;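 note: 0% = neutral control wells and 100% = positive control wells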
HIV Env fusion: inhibitors of HIV-1 Env-driven cell-cell fusion, primary screen, HeLa-JRFL effector, CEM21 target cells, luciferase. AID 651610, 2012. 360,000 tested, 1.1% active. inhibition, % at 12.3 µM;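 active = mean replicate inhibition score of at least 50 and every replicate individually at or above 50; inconclusive = only one of the two criteria met; inactive = mean below 50 and not all replicates reaching 50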;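 note: 0% = plate neutral controls and 100% = maraviroc near 300 nM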
FGF22 binding: binders of human FGF22 protein, primary screen, FGF22 synaptogenesis inhibitor project, biophysical, thermal shift, single point. Fibroblast growth factor 22 (Homo sapiens), Q9HCT0. recombinant FGF22 thermal shift, SYPRO orange fluorescence; percent of sucrose octasulfate shift, DMSO zero. activity (Tm shift, normalised), % at 9.99 µM. 340,000 tested, 1.5% active. AID 651658, 2012;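 active = mean Tm shift, scaled 0 neutral to 100 positive control, at about 1.3% or above, every replicate too, limit read from the data; inconclusive = no clear call, values can overlap the other calls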
Cneo AK release: Cryptococcus neoformans cell lysis inducers, primary screen, AK release luminescence, single concentration. C. neoformans lysis, adenylate kinase release luminescence, 4 h; normalised: neutral wells 0, clomiphene wells 100. lysis activity, % at 15 µM. 360,000 tested, 0.2% active. AID 651654, 2012;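 active = mean lysis activity across replicates of at least 80%, whatever share of replicates individually reach that level; inactive = mean lysis activity below 80%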
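Schedule: static 4 h at 37 °C with compound, 1 h detection; system: C. neoformans cells; benchmarks: Clomiphene as positive control; buffer or medium: fresh YPD medium; measure: luminescence rise reflecting yeast cell lysis; measured by: luminescent adenylate kinase detection reagent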
The depositor's hits bear a star; u = inconclusive; x = no result given; ! = not active in a repeat; [ ] = dose if it differs, or a comment. This is a sample that favours compounds with a hit; in the whole collection about 3.5% have one here.

SMILES	Ecoli rRNA inh	ERAP1 HTS inh	PGC1a acetyl inh	HIV Env fusion	FGF22 binding	Cneo AK release
CCOc1ccc(NC(=O)CN2C(=O)COc3ccc(S(=O)(=O)N4CCCCC4)cc32)cc1	-37.3	-3.0	-3.1	1.9	0.0	-0.5
O=C(CN1CCCCC1)NC(=O)NC1CCCC1	9.6	-0.8	5.3	4.9	43.0*	x
Cc1ccc(S(=O)(=O)N2[C@@H](c3ccc(C(C)(C)C)cc3)C(C(=O)O)=CC[C@H]2c2cccc(Cl)c2)cc1	-10.8	5.6	x	-21.2	x	-1.1
CC(C)c1ccc2oc(=O)cc(CN3CCCCC3)c2c1	-21.4*	2.0	3.7	9.4	0.0	5.6
COCCNC(=O)C[C@@H]1C[C@H]2c3cc(NC(=O)C4CCOCC4)ccc3O[C@H]2[C@H](CO)O1	1.8	1.5	5.8	13.1[16.7 µM]	0.0	109.1*
CS/C(=N\S(=O)(=O)c1cccs1)Nc1ccc(Br)cc1F	-23.2	1.1	-13.7	7.2	0.4	-1.4
O=C(COC(=O)c1ccc(S(=O)(=O)N2CCCC2)cc1)Nc1ccccc1	-4.3	1.7	7.4	x	-0.3	1.9
COc1ccc(CCNC(=O)CSCc2ccc(Cl)cc2)cc1OC	-21.7	2.0	x	9.3	-0.4	x
CC(C)c1ccc2oc(=O)cc(CN3CCN(c4ccccc4)CC3)c2c1	x	x	8.0	x	x	4.4
Cc1nc(N2CCN(Cc3ccc4c(c3)OCO4)CC2)c2oc3ccccc3c2n1	-20.4	0.7	-16.3	-25.9	0.0	0.4
Cc1ccc(C2=C/C(=C/c3cccnc3)C(=O)O2)c(C)c1	3.1	0.3	x	14.1	44.3*	x
Cc1ccccc1CSc1[nH]c(=O)ncc1C	-11.6	2.1	x	0.2	-0.1	0.7
NS(=O)(=O)c1ccc(CCNC(=O)c2cc([N+](=O)[O-])ccc2N2CCCCC2)cc1	-17.1*	1.0	x	13.8	0.0	0.3
CCN(CC)C(=O)c1ccc(S(=O)(=O)N2CCC(c3nc4ccccc4s3)CC2)cc1	x	x	x	x	x	7.0
Cc1onc(-c2ccccc2Cl)c1C(=O)NC(=S)Nc1ccc(C(C)(C)C)cc1	3.3	x	x	14.1	-0.1	x
CCCNC(=O)C[C@@H]1C[C@@H]2c3cc(NC(=O)Cc4ccncc4)ccc3O[C@@H]2[C@H](CO)O1	3.1	x	3.4	91.1*[16.7 µM]	0.1	-4.1
COC(=O)c1ccccc1NC(=O)CSc1ccc(C)cc1	x	x	-0.9	-26.7	x	-1.5
COC(=O)N/N=C/c1cc(Cl)c(OCc2ccccc2F)c(OC)c1	-15.6*	0.4	13.6	5.8	-0.1	-1.0
N=c1c(S(=O)(=O)c2ccccc2)cc2c(=O)n3ccccc3nc2n1Cc1cccnc1	0.1	0.1	6.7	21.0	-0.3	1.9
O=C(Nc1ccccc1)N[C@@H]1CC[C@@H](CCNC(=O)c2ccccc2F)O[C@H]1CO	1.8	4.3	3.3	-10.3[16.7 µM]	-0.2	106.8*
S=C1NC2(CCCCC2)NN1c1ccccc1	7.5	-1.6	-1.3	-0.1	-0.2	1.9
CCC(=O)NC(c1cccs1)c1ccc2cccnc2c1O (stereo unspecified)	-49.9	3.9	47.4*	-4.9	-1.1	x
C=CCn1c(CNC(=O)c2ccccc2F)nnc1SCc1nc2ccccc2c(=O)[nH]1	8.7	-2.4	4.7	-10.3	43.1*	-4.1
Cc1ccccc1CN(c1ccc(C(=O)Nc2ccccc2C(=O)NCc2ccco2)cc1)S(C)(=O)=O	x	x	-28.3	61.4*	x	2.9
O=C(Cn1cc2c(n1)CCCC2)NC1CCCCCC1	4.0	-3.3	x	8.5	-0.1	-4.3
SMILES	Ecoli rRNA inh	ERAP1 HTS inh	PGC1a acetyl inh	HIV Env fusion	FGF22 binding	Cneo AK release
Cc1ccc(Cn2nnnc2CN2CCC(O)(c3ccc(F)cc3)CC2)cc1	-27.2*	-1.8	-9.9	x	0.0	1.6
O=C(NCCc1ccccc1)c1ccc([N+](=O)[O-])cc1	x	x	2.4	-124.2	x	5.5
Cc1cc(OCC(=O)NCCc2ccc(Cl)cc2)c2c(C)cc(=O)oc2c1	-0.4	-3.6	-36.1	11.5	43.0*	-11.5
CC(NC(=O)CN(C)CC(=O)Nc1ccc(Cl)c(C(F)(F)F)c1)c1ccccc1 (stereo unspecified)	-59.7	0.1	x	102.6*	-0.4	-0.3
O=c1[nH]c2ccc(Cl)cc2c(O)c1Cc1ccccc1	-22.8	-6.9	-9.8	8.1	44.3*	x
O=C(CCc1ccccc1)N/N=C/c1cc(Br)ccc1O	-15.6*	1.9	x	x	0.1	x
C[C@@H]1CCCCO[C@@H](CN(C)S(=O)(=O)c2ccccc2)[C@@H](C)CN([C@H](C)CO)C(=O)c2cc(NS(=O)(=O)c3ccc(F)cc3)ccc2O1	4.6	-2.5	-4.4	-7.5	1.3*!	0.9
COc1cc(OC)cc(-c2nc3ccccc3c(=O)n2OC(=O)c2ccc(Br)cc2)c1	-25.3*	-1.3	3.4	-12.3	1.7*	x
COc1ccc(NC(=O)CN(C)C(=O)CNC(=O)c2sc3ccccc3c2Cl)cc1	18.2	-0.7	-7.3	-52.4	-0.3	0.9
COc1cc(CNCCN2CCOCC2)ccc1OCC(=O)NC(C)(C)C	x	3.0	7.7	-3.9	42.9*	0.6
CCOC(=O)c1ccc(N=CC2=C(O)CC(C)(C)CC2=O)cc1	x	x	-4.8	x	x	1.1
O=C(CN1CCOCC1)N1CC[C@@H]2[C@@H](CO)Nc3ccc(-c4ccccc4F)cc3[C@@H]21	4.3	x	-23.7	x	-0.1	100.9*
CCCCCC(=O)N1C[C@H](O)[C@@H](n2cc(COC(=O)c3ccccc3)nn2)C[C@@H]1c1ccc(Cl)cc1	6.3	-1.1	-14.4	9.3	0.3	x
CCOC(=O)c1ccc(-n2c(N)c(C(=O)NCc3ccco3)sc2=S)cc1	-26.1*	1.0	-1.5	x	-0.1	-5.4
CC(C)Cc1ccc(C(C)C(N)=NCCc2ccccc2)cc1 (stereo unspecified)	-57.2	-2.7	x	76.4*	-0.2	0.6
CC1Cc2cc(S(=O)(=O)N3CCN(c4ccc(Cl)cc4)CC3)ccc2N1C(=O)C1CC1 (stereo unspecified)	3.7	-1.2	2.6	8.4	-0.2	10.4
CO[C@H]1CN(C)C(=O)c2ccc(NC(=O)c3ccc(F)cc3)cc2OC[C@H](C)N(C(=O)c2ccc(F)cc2)C[C@H]1C	-7.6	2.3	0.8	-23.4[16.7 µM]	-0.2	-0.5
O=C(N/N=C/c1ccncc1)c1cc2ccccc2cc1O	1.0	0.1	1.6	0.6	0.0	0.3
CC(/C=N/Nc1nc(C)cc(=O)[nH]1)=C\c1ccccc1	-15.5	0.2	x	13.3	43.1*	0.3
O=C(NCCc1ccc(Cl)cc1)C1(c2ccccc2)CC1	-27.8	-2.6	x	9.3	0.0	-2.0

Compound activity deposited in PubChem BioAssay by Broad Institute.
